Test results reported in ChEMBL document CHEMBL1828500, “Synthesis and biological evaluation of dihydroindeno and indeno [1,2-e] [1,2,4]triazolo [3,4-b] [1,3,4]thiadiazines as antimicrobial agents” (2011).
In brackets after ≈: the same amount, converted by molar mass.

What was measured:
Type in all cases: functional
Escherichia coli [1] = experiment: Antibacterial activity against Escherichia coli MTCC 1652 at 2 mg/ml after 24 hrs by agar well diffusion method; conditions: MTCC 1652, 24 h, read-out: DIZ
Outline: (§1)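 Cultures adjusted to 0.5 McFarland and left 15 min on agar for adsorption. 8 mm wells bored and loaded with compound at 2.0 mg/mL in DMSO. Incubated 37 °C for 24 h. Growth-inhibition zone diameter (mm) read with a zone scale and reported as the average. DMSO served as negative control and ciprofloxacin as positive control.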

Bacillus subtilis [2] = experiment: Antibacterial activity against Bacillus subtilis MTCC 121 after 24 hrs by agar well diffusion method; conditions: MTCC 121, 24 h
Outline: (§2)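 MIC by modified agar well diffusion. Two-fold serial dilutions (DMSO stock diluted in sterile distilled water), range 256 to 0.5, placed in wells in triplicate. Agar was pre-seeded with 100 standardized inoculum at 10⁶ cfu/mL. Incubated aerobically at 37 °C for 24 h. MIC taken as lowest concentration giving a clear zone, i.e. complete growth inhibition.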

Bacillus subtilis [3] = experiment: Antibacterial activity against Bacillus subtilis MTCC 121 at 2 mg/ml after 24 hrs by agar well diffusion method; conditions: MTCC 121, 24 h, read-out: DIZ; outline: as §1
Pseudomonas aeruginosa [4] = experiment: Antibacterial activity against Pseudomonas aeruginosa MTCC 741 after 24 hrs by agar well diffusion method; conditions: MTCC 741, 24 h; outline: as §2
Penicillium sp. = experiment: Antifungal activity against Penicillium sp. assessed as inhibition of mycelial growth at 4 mg/ml after 7 days; conditions: 168 h, read-out: GI
Outline: (§3)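 Poisoned food method. Molds grown on Sabouraud dextrose agar at 25 °C for 7 days to provide inocula. Molten SDA (45 °C) dosed with compound at 4.0 mg/mL in DMSO, then solidified. 8 mm fungal plugs from colony margins placed centrally. Incubated 25 °C for 7 days, in triplicate. % mycelial growth inhibition calculated from colony diameters versus DMSO control. Fluconazole served as positive control.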

Escherichia coli [5] = experiment: Antibacterial activity against Escherichia coli MTCC 1652 after 24 hrs by agar well diffusion method; conditions: MTCC 1652, 24 h; outline: as §2
Pseudomonas aeruginosa [6] = experiment: Antibacterial activity against Pseudomonas aeruginosa MTCC 741 at 2 mg/ml after 24 hrs by agar well diffusion method; conditions: MTCC 741, 24 h, read-out: DIZ; outline: as §1
Staphylococcus aureus [7] = experiment: Antibacterial activity against Staphylococcus aureus MTCC 96 at 2 mg/ml after 24 hrs by agar well diffusion method; conditions: MTCC 96, 24 h, read-out: DIZ; outline: as §1
Aspergillus flavus = experiment: Antifungal activity against Aspergillus flavus assessed as inhibition of mycelial growth at 4 mg/ml after 7 days; conditions: 168 h, read-out: GI; outline: as §3
Aspergillus niger = experiment: Antifungal activity against Aspergillus niger assessed as inhibition of mycelial growth at 4 mg/ml after 7 days; conditions: 168 h, read-out: GI; outline: as §3
Staphylococcus aureus [8] = experiment: Antibacterial activity against Staphylococcus aureus MTCC 96 after 24 hrs by agar well diffusion method; conditions: MTCC 96, 24 h; outline: as §2

Row | MIC (Bacillus subtilis [2]) [µg/mL] | MIC (Pseudomonas aeruginosa [4]) [µg/mL] | MIC (Escherichia coli [5]) [µg/mL] | MIC (Staphylococcus aureus [8]) [µg/mL] | SMILES | zone of inhibition at 2000 µg/mL (Escherichia coli [1]) [mm] | zone of inhibition at 2000 µg/mL (Bacillus subtilis [3]) [mm] | inhibition of growth at 4000 µg/mL (Penicillium sp.) [%] | zone of inhibition at 2000 µg/mL (Pseudomonas aeruginosa [6]) [mm] | zone of inhibition at 2000 µg/mL (Staphylococcus aureus [7]) [mm] | inhibition of growth at 4000 µg/mL (Aspergillus flavus) [%] | inhibition of growth at 4000 µg/mL (Aspergillus niger) [%]
1 | 32 (≈ 101 µM) | 128 (≈ 405 µM) | 128 (≈ 405 µM) | 64 (≈ 202 µM) | Cc1cccc2c3nn4c(-c5ccccc5)nnc4sc-3cc12 | 15.6 | 22.6 | 48.8 | 15.3 | 18.6 | 51.1 | 55.5
2 | 64 (≈ 227 µM) | 256 (≈ 907 µM) | 128 (≈ 453 µM) | 128 (≈ 453 µM) | Cc1cccc2c3nn4c(C(C)C)nnc4sc-3cc12 | 15 | 19.3 | 63.3 | 14.6 | 17.6 | 61.1 | 65.5
3 | 4 (≈ 14.8 µM) | 32 (≈ 118 µM) | 32 (≈ 118 µM) | 8 (≈ 29.6 µM) | CCc1nnc2n1N=C1c3cccc(C)c3CC1S2 (stereo not drawn) | 21 | 28 | 65.5 | 19.3 | 26.6 | 63.3 | 64.4
